Results on 4 compounds are retold here after ChEMBL document CHEMBL1152681, “Natural and synthetic 2'-hydroxy-chalcones and aurones: synthesis, characterization and evaluation of the antioxidant and soybean lipoxygenase inhibitory activity” (Bioorg Med Chem, 2009).

One may read the IC50 as the point on the concentration scale where inhibition reaches its midpoint. As usually defined, the inhibition is the drop in the measured response relative to a control, in per cent.

Assay [1] is described as follows: Inhibition of soybean 5-lipoxygenase by UV-absorbance based enzyme assay. Set-up: species or system Glycine max. In short, it runs like this:
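Soybean lipoxygenase (enzyme solution 1/9 × 10^-4 w/v in saline) incubated at room temperature with sodium linoleate and compound in DMSO, in Tris buffer pH 9. Conversion to 13-hydroperoxylinoleic acid recorded at 234 nm and compared with a standard inhibitor.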

The test system of assay [2] is Radical scavenging activity. The experiment in a line: Antioxidant activity assessed as DPPH radical scavenging activity at 50 uM after 20 mins. It is filed as functional. Background: The DPPH test is a chemical assay of radical scavenging.
A short description of assay [3]: Antioxidant activity assessed as superoxide anion radical scavenging activity at 10 uM. It counts as functional. The method, boiled down:
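Non-enzymatic superoxide generation from PMS/NADH/air-oxygen, measured by NBT reduction. Compounds preincubated 2 min before NADH was added. Mixture of 3 µM PMS, 78 µM NADH and 25 µM NBT in phosphate buffer pH 7.4, incubated 2 min at room temperature. Absorbance read at 560 nm against a PMS-containing blank. Caffeic acid was the standard.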

Assay [4] relates to Radical scavenging activity. Briefly: Antioxidant activity assessed as DPPH radical scavenging activity at 100 uM after 60 mins. It is filed as functional. The method, boiled down:
(§1)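 DPPH (0.05 mM) in absolute ethanol; compounds in DMSO added to final 0.1 mM. Mixture shaken vigorously and left 20 min or 60 min. Absorbance read at 517 nm and percent activity calculated. Three replicates, averaged.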

Assay [5] deals with Radical scavenging activity. The experiment in a line: Antioxidant activity assessed as DPPH radical scavenging activity at 100 uM after 20 mins. It counts as functional. In short, it runs like this:
as §1

Assay [6] can be described thus: Antioxidant activity assessed as hydroxyl radical scavenging activity at 100 uM. It is filed as functional. The method, boiled down:
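Fe3+/ascorbic acid-generated hydroxyl radicals detected by the Nash method as formaldehyde formed from DMSO oxidation. The mixture held EDTA 0.1 mM, Fe3+ 167 µM, DMSO 33 mM, test compound 0.1 mM and ascorbic acid 10 mM in 50 mM phosphate buffer pH 7.4. Incubated 30 min at 37 °C, then stopped with CCl3COOH (17% w/v). Trolox was the standard.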

The nature of assay [7]: Antioxidant activity assessed as inhibition of AAPH-induced lipid peroxidation at 10 uM by uV spectrophotometry. It counts as functional. In short, it runs like this:
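Aqueous linoleic acid dispersion (16 mM, 10 µL) in 0.05 M phosphate buffer pH 7.4, prethermostated at 37 °C. Oxidation started under air with AAPH (40 mM solution, 50 µL) and run with 10 µL compound aliquots. The control contained the same DMSO level. The rate of conjugated diene hydroperoxide formation was followed by the rise in absorbance at 234 nm at 37 °C.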

The test system of assay [8] is Radical scavenging activity. Briefly: Antioxidant activity assessed as DPPH radical scavenging activity at 50 uM after 60 mins. It is filed as functional.
Assay [9] can be described thus: Antioxidant activity assessed as hydrogen peroxide scavenging activity by peroxyoxalate chemiluminescent method. It counts as functional.

For `COc1ccc(/C=C2\Oc3cc(OC)cc(OC)c3C2=O)cc1` [4,4',6-TRIMETHOXY-AURONE], the IC50 in assay [1] is 50 µM; in [9] it was 1090 µM. The Activity is 2.8% in assay [2]; 63.2% in assay [3]; 11.5% in assay [4]; 0% in assay [5]; 100% in assay [6]; 0% in assay [8]. Besides, the inhibition in assay [7] is 42.6%.
With `O=C(/C=C/c1ccc(Cl)cc1)c1ccccc1O`, the IC50 in assay [1] is 56 µM; in assay [9], 713 µM. The Activity in assay [2] worked out at 0%; in assay [3], 84.2%; in assay [4], 40.8%; in assay [5], 0%; in assay [6], 100%; in assay [8], 0%. Besides, the inhibition in [7] came out at 74.4%.
`Cc1ccc(/C=C/C(=O)c2ccccc2O)cc1`: the 50% inhibitory concentration (IC50) in assay [1] was determined as 52.5 µM; in [9], 1040 µM. Moreover, the Activity in assay [2] worked out at 0%; in assay [3], 84.2%; in assay [4], 43.8%; in [5], 0%; in assay [6], 100%; in assay [8], 1.5%. Besides, the inhibition in [7] came out at 49.6%.
In the case of `COc1cc(O)c(C(=O)/C=C/c2ccc(Cl)cc2)c(OC)c1`, the values for the IC50 in [1] and in assay [9] were 82 µM and 657 µM, respectively. Besides, the Activity was 0% in assay [2]; 100% in assay [3]; 46.9% in [4]; 15.1% in assay [5]; 100% in assay [6]; 0% in assay [8]. In assay [7], the inhibition was determined as 42.7%.
